Test system: MS2 coat protein
Assay: apparent Kd, MS2 coat protein; higher = weaker binding; RNA-MaP array; FMN 200 µM where present
Summary of the method: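 Stalled E. coli RNA polymerase transcribed the designs on Illumina sequencing-chip clusters. SNAP-549-labelled MS2 coat protein was titrated from 0.7 or 1.5 nM, doubling to 3 µM, without and then with constant ligand, in 100 mM Tris-HCl pH 7.5, 80 mM KCl, 4 mM MgCl2, BSA, DTT, yeast tRNA and Tween-20. Per-cluster binding curves were fitted to green signal normalised to red-channel RNA signal and control-cluster median Fmax. The apparent Kd is the median of the filtered fits.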

[1] = designed as: ON switch for flavin mononucleotide, no ligand
[2] = ligand present: flavin mononucleotide, designed as: ON switch for flavin mononucleotide
[3] = designed as: OFF switch for flavin mononucleotide, no ligand
[4] = ligand present: flavin mononucleotide, designed as: OFF switch for flavin mononucleotide

## UUAAUUAAUUAAUUAUACAUGAGGAUCACCCAUGUAAGUGAUCAGGAUAUCAGCUCGUGUAGAGCUGAGAAGGGAUACAUGUAA
[1]
  apparent Kd: 194 nM
[2]
  apparent Kd: 102 nM

## UUAAUUCGAAACAUGAGGAUCACCCAUGUGUUGUGGUUAAUAUAGGAUAUGAGGAUACUUUUUUGUCAGAAGGAUGAUGGUACU
[1]
  apparent Kd: 11.8 nM
[2]
  apparent Kd: 10.8 nM

## UUAAUUUAGUGAUAUUAUGACAUUAGAAGGCUGUACAUGUUGAUACAUGAGGAUCACCCAUGUAUAGAGGAUAUAGACAAUUUU
[3]
  apparent Kd: 39.8 nM
[4]
  apparent Kd: 93.8 nM

## UUACAGUACAGGUAGGAUAUGUAGGGUGGUACAUGAGGAUCACCCAUGUAUCCACCCUUCGAACGGCAGAAGGGCCCGUCACUGC
[1]
  apparent Kd: 22 nM
[2]
  apparent Kd: 15.4 nM

## UUACAUACAAAGGUACAUGAGGAUCACCCAUGUUUGUUGGGAAGAAGGGUAACAAUACUACACAUACAGGAUAUUUCACAAACA
[1]
  apparent Kd: 49 nM
[2]
  apparent Kd: 35.4 nM

## UUACAUACAAAGGUACAUGAGGAUCACCCAUGUUUGUUGGGAAGAAGGGUAACAAUACUACACAUACAGGAUAUUUCACAAAUA
[1]
  apparent Kd: 48 nM
[2]
  apparent Kd: 31.3 nM

## UUACCCUCAGUAAGGAUAUCUUUAUCUGCUGAUUUAGAGAAGGUACAUGAGGAUCACCCAUGUGCGAUUGGGCA
[3]
  apparent Kd: 80.3 nM
[4]
  apparent Kd: 501 nM

## UUACUAUCACAGAAGGGUAGAUAGUAUAUAGAUGCAGGAUAUGUGACAUGAGGAUCACCCAUGUUUCACCGACAUGAGGAUCAC
[3]
  apparent Kd: 60.4 nM
[4]
  apparent Kd: 66.2 nM

## UUACUAUCACAGAAGGGUGGAUAGUAUAUAGACGCAGGAUAUGUGACAUGAGGAUCACCCAUGUUUCACCGGCAUGAGGAUCAA
[3]
  apparent Kd: 11.4 nM
[4]
  apparent Kd: 15.3 nM

## UUACUAUUGCAGAAGGCGCAAUAAUAUAUAAAGUGAGGAUAUGCAACAUGAGGAUCACCCAUGUUUCACCCAUAUGAGGAUCAC
[3]
  apparent Kd: 6.93 nM
[4]
  apparent Kd: 7.32 nM

## UUACUCAUGUAAGGAUAUGCAGCCGUUUCGGCUGCAGAAGGUACUAUAAUACAUGAGGAUCACCCAUGUCUAUACAAUAAAGAC
[1]
  apparent Kd: 62.9 nM
[2]
  apparent Kd: 26 nM

## UUACUCAUGUAAGGAUAUGCAGCCGUUUCGGCUGCAGAAGGUACUAUAAUACAUGAGGAUCACCCAUGUCUUUUGAAUUUAGAC
[1]
  apparent Kd: 91.4 nM
[2]
  apparent Kd: 33.3 nM

## UUACUCAUGUAAGGAUAUGCAGCCGUUUCGGCUGCAGAAGGUACUAUAAUACAUGAGGAUCACCCAUGUCUUUUUAAAUUUUAC
[1]
  apparent Kd: 109 nM
[2]
  apparent Kd: 35.2 nM

## UUAGAAAUGUUAGGAUAUUAAUAUUUUUUUAGUAUGAUCUACAUGAGGAUCACCCAUGUUAAUAUUAAGAAGGAACAUUUUAUU
[3]
  apparent Kd: 88.5 nM
[4]
  apparent Kd: 64 nM

## UUAGAAUUGCAAGGAUAUCUAAUGUAGAUAGUAAGAGAAGGUGCUUGAUAGUUACAUGAGGAUCACCCAUGUAUUUGGGUUUAU
[1]
  apparent Kd: 395 nM
[2]
  apparent Kd: 375 nM

## UUAGCAACAUGAGGAUCACCCAUGUAGGAUAUCGCUAUUGUAAUCAUGAAACAUGAUUACAAUAGCGAGAAGGACAUAUGCUAC
[3]
  apparent Kd: 11.2 nM
[4]
  apparent Kd: 12.1 nM

## UUAGCAACAUGAGGAUCACCCAUGUAGGAUAUCGCUAUUGUAAUCAUGAAACAUGAUUACAAUAGCGAGAAGGACAUAUGCUAU
[3]
  apparent Kd: 10.1 nM
[4]
  apparent Kd: 11.7 nM

## UUAGCAUACCGAGGAUAUUCAUAUAAUAAAUAAACAUGAGGAUCACCCAUGUGGCGAAAGCCUAGGGAGAAGGCGGAAUGCUAC
[1]
  apparent Kd: 206 nM
[2]
  apparent Kd: 26.5 nM

## UUAGCGUAAGUAAGGAUAUGCUGGUCGAAAGACCAGCAGAAGGUACAUGAGGAUCACCCAUGUUGAGUUGUUGC
[3]
  apparent Kd: 20 nM
[4]
  apparent Kd: 24.3 nM

## UUAGUUUUGCAAGGAUAUGUUUAUUUAUAGUUGCCUCUUACAUGAGGAUCACCCAUGUUUUACUUACAGAAGGUGCAAUGAUUU
[3]
  apparent Kd: 165 nM
[4]
  apparent Kd: 416 nM

## UUAUAAAGUGUGAGGAUAUGCUGGUCCUUAGAUCAGCAGAAGGCACAUGAGGAUCACCCAUGUAAUAUAUUUUU
[3]
  apparent Kd: 38.4 nM
[4]
  apparent Kd: 185 nM

## UUAUACAUGAGGAUCUCCCAUGACAUGAGGAUCACCCAUGUGCAGGAUAUACGUGAUAUAAUAUAGUAGAAGGGCAGACUAUAU
[3]
  apparent Kd: 119 nM
[4]
  apparent Kd: 130 nM

## UUAUACAUUCGAGGAUAUCGGAGAGAAAUCAUUCGAGAAGGCGAUUCAUGAUGUAUUAUCCUGGACAUGAGGAUCACCCAUGUA
[1]
  apparent Kd: 79.7 nM
[2]
  apparent Kd: 68.5 nM

## UUAUACGGUGAGGAUAUCUUCACUAAAGUGUGAAGAGAAGGCGCUACAUGAGGAUCACCCAUGUCUAUGGGCAG
[3]
  apparent Kd: 556 nM
[4]
  apparent Kd: 755 nM

## UUAUCUCAUGAGAAGGACAUGAGGAUCACCCAUGUAGGAUAUCAUGGGUCAGAGGAAUUGAAUCUAAUGAUUCAAUUACUCUUC
[1]
  apparent Kd: 60.5 nM
[2]
  apparent Kd: 10.4 nM

## UUAUCUCAUGAGAAGGACAUGAGGAUCACCCAUGUAGGAUAUCAUGGGUCAGUGGAAUUGAAUCUUCGGAUUCAAUAACUCUAC
[1]
  apparent Kd: 72.5 nM
[2]
  apparent Kd: 11.9 nM

## UUAUCUUGUCAAGGAUAUGUAGUAUUGAUCUGAAAACAUGAGGAUCACCCAUGUAUAUGGUGGGAACAGAAGGUGAAUGUUGAA
[3]
  apparent Kd: 823 nM
[4]
  apparent Kd: 727 nM

## UUAUGAGAGCAGGAUAUCUUAUUUUUUUUUUGUGGAGAAGGGCUGACAUGAGGAUCACCCAUGUGGUCCUAGAU
[3]
  apparent Kd: 27.9 nM
[4]
  apparent Kd: 32.9 nM

## UUAUGGAUUACAGGAUAUGUUAGUUUUAAGUGUAUUGGUUAUUACUUAAUUACAGAAGGGUAUUACAUGAGGAUCACCCAUGUA
[1]
  apparent Kd: 16.4 nM
[2]
  apparent Kd: 11.8 nM

## UUAUGUCGCGUAGGAUAUCAUUAGAGUUGUAAUUUAAUUGUAAUUUCGAUAUGAGAAGGACGUACACAUGAGGAUCACCCAUGU
[3]
  apparent Kd: 17.2 nM
[4]
  apparent Kd: 15.3 nM

## UUAUUAAAUGUAGGAUAUGCAUAUUAUUAUUAUGCAGAAGGACAUGAGGAUCACCCAUGUAUAUUAUUAUUAUUUAUUAUUUAU
[3]
  apparent Kd: 45.7 nM
[4]
  apparent Kd: 61.7 nM

## UUAUUGUGAGGAUAUCAGGUGUGCUAGCGUACUGGUACAUCUGAGAAGGCACAUGAGGAUCACCCAUGUUCCUU
[3]
  apparent Kd: 14.3 nM
[4]
  apparent Kd: 37.3 nM

## UUAUUUAUGUAAGGAUAUCGAUGAUAUACGCAUCCGACAUGAGGAUCACCCAUGUUUUAUUUUGUCGAGAAGGUACAUUGUCGG
[1]
  apparent Kd: 57.8 nM
[2]
  apparent Kd: 57.1 nM

## UUAUUUUGUCAAGGAUAUGUAGUAUUGAUCUGAAAACAUGAGGAUCACCCAUGUAUAUGGUGGGAACAGAAGGUGAAUGUUGAA
[3]
  apparent Kd: 658 nM
[4]
  apparent Kd: 845 nM

## UUAUUUUUACAGAAGGUUUAAUAAUAUAUAUGAGAAGGAUAUGUAACAUGAGGAUCACCCAUGUUUCACCUAUAUGAGGAUCAU
[3]
  apparent Kd: 7.26 nM
[4]
  apparent Kd: 6.11 nM

## UUAUUUUUACAGAAGGUUUAAUAAUAUGUAUGAGAAGGAUAUGUAACAUGAGGAUCACCCAUGUUUCGUCUAUAUGAGGAUCAU
[3]
  apparent Kd: 6.77 nM
[4]
  apparent Kd: 7.22 nM

## UUCAGCGAUCAAGGAUAUCUAUAAACAUGCGGACAUGAGGAUCACCCAUGUUGAUCACCCAUGUGGGAGAAGGUGAACAUGAGG
[1]
  apparent Kd: 174 nM
[2]
  apparent Kd: 72.9 nM

## UUCAGCUCGUCAGGAUAUACGUCACUGCUUCGGCAGUGUGGUAAGAUCACAUGAGGAUCACCCAUGUAGAAGGGACGAGCUGAC
[3]
  apparent Kd: 13.5 nM
[4]
  apparent Kd: 252 nM

## UUCAGCUCGUGAGGAUAUACAUGUGCUGGAAACAGCACUAAUUAAAUCACAUGAGGAUCACCCAUGUAGAAGGCACGAGCUGAG
[3]
  apparent Kd: 16.2 nM
[4]
  apparent Kd: 25.8 nM

## UUCAGCUCGUGAGGAUAUACAUGUGCUGGAUACAGCACUAUUAUGUUCACAUGAGGAUCACCCAUGUAGAAGGCACGAGCUGAG
[3]
  apparent Kd: 16.6 nM
[4]
  apparent Kd: 21.4 nM

## UUCAGGGAUCAAGGAUAUCUAUAAUCAUGCGGACAUGAGGAUCACCCAUGUUGAUUACCCAUGAGGGAGAAGGUGAACAUGAGG
[1]
  apparent Kd: 40.1 nM
[2]
  apparent Kd: 16.7 nM

## UUCAUGUGAGGAUAUAAAAGGAAGGUGGUAUCUAUCAACAAUUAGAAGGCACAUGAGGAUCACCCAUGUCUGAA
[3]
  apparent Kd: 67 nM
[4]
  apparent Kd: 60.9 nM

## UUCAUGUGAGGAUAUAAAAUGAAUAUAAAUUAUUAUCUUGAUUAGAAGGCACAUGAGGAUCACCCAUGUCUGAA
[3]
  apparent Kd: 33.1 nM
[4]
  apparent Kd: 47.9 nM

## UUCAUGUGAGGAUAUGCGGCGGCAGGUGGGCCUGUCGCUGAGCAGAAGGCACAUGAGGAUCACCCAUGUGCUCC
[3]
  apparent Kd: 34.3 nM
[4]
  apparent Kd: 59.7 nM

## UUCCAACAUGAGGAUCACCCAUGUCGGAAGCAUUAAGGAUAUGGGCGGCCGGUGGCUGAACCAGAAGGUAAGCCAG
[1]
  apparent Kd: 15.3 nM
[2]
  apparent Kd: 18.1 nM

## UUCCCAGCGGGAGGAUAUGGUGCCUUAUUGGUGCUAGAAGGUCCAACAUGAGGAUCACCCAUGUGGGAGUGGUCUAAUGACCUC
[1]
  apparent Kd: 212 nM
[2]
  apparent Kd: 144 nM

## UUCCGGCGUGUAGGAUAUGGAUCCGAUUAGGAUCCAGAAGGACAUGAGGAUCACCCAUGUACAUGUAAACAGUCAUCACCGGAU
[3]
  apparent Kd: 8.09 nM
[4]
  apparent Kd: 40.2 nM

## UUCCUCGUUGUGAGGAUAUCGUCCUCUUUUUGUUACGAGAAGGCACAUGAGGAUCACCCAUGUUUCUUGAUGUU
[3]
  apparent Kd: 16.7 nM
[4]
  apparent Kd: 42.3 nM

## UUCGGGAACUCUAUGGGCCGCUACAUGAGGAUCACCCAUGUGCAGGAUAUAGGUGUCACUACCGCCUAGAAGGGCACAGAAAGA
[3]
  apparent Kd: 41.4 nM
[4]
  apparent Kd: 58.6 nM

## UUGAAUUGAAACAUGAGGAUCACCCAUGUGUCAUAAUUGACAUAGGAUAUGUUUAUACUUUUAAAACAGAAGGAUGACGAUACU
[1]
  apparent Kd: 14.1 nM
[2]
  apparent Kd: 9.68 nM

## UUGAAUUGAAACAUGAGGAUCACCCAUGUGUCAUAGUUGACAUAGGAUAUGCUUAUACUUUUAAAGCAGAAGGAUGACGAUACU
[1]
  apparent Kd: 19.8 nM
[2]
  apparent Kd: 7.46 nM

## UUGAGGUAAGGAUAUAUUAGGAGCGAAGUUACUUGUUUUUUAUAGAAGGUACAUGAGGAUCACCCAUGUGAAUA
[3]
  apparent Kd: 27.7 nM
[4]
  apparent Kd: 23.4 nM

## UUGAUAAGGAGAGGAUAUGGACAUGAGGAUCACCCAUGUACAUGGGAAUAUAUACUGAAUUUUUACUAGAAGGCUUACAUAUUU
[3]
  apparent Kd: 14.7 nM
[4]
  apparent Kd: 13 nM

## UUGAUUAGAAGUUAACAUGAGGAUCACCCAUGUAUUGGAUCAGAGGAUAUGCAUGUUUGAUAGUAGCAGAAGGCUGAUGGUGGA
[1]
  apparent Kd: 53.5 nM
[2]
  apparent Kd: 61.6 nM
